# Key:
# Type in all cases: functional
# MDA-MB-435 = test: Cytotoxicity against human MDA-MB-435 cells incubated for 72 hrs by MTT assay; details: MDA-MB-435, 72 h
# Method in brief: (§1)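 MTT assay. Cells seeded at 5 × 10³/well and grown 24 h at 37 °C, 5% CO₂. Compounds added at several concentrations in triplicate wells, with 0.1% DMSO control, for 72 h. MTT then added for 4 h, formazan dissolved in DMSO, and absorbance read at 570 nm. GI₅₀ by Logit method; three experiments.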
# HCT-116 = test: Cytotoxicity against human HCT116 cells incubated for 72 hrs by MTT assay; details: HCT-116, 72 h; method in brief: as §1
# A549 = test: Cytotoxicity against human A549 cells incubated for 72 hrs by MTT assay; details: A549, 72 h; method in brief: as §1
Compound,GI50 (MDA-MB-435) [µM],GI50 (HCT-116) [µM],GI50 (A549) [µM]
COc1ccc2c(c1)C(=O)N1CCc3c([nH]c4ccc(OC)cc34)C1N2C (stereo unspecified),9.8,0.033,> 200
COc1ccc2c(c1)N(C)C1c3[nH]c4ccccc4c3CCN1C2=O (stereo unspecified),> 200,> 200,> 200
COc1ccc2c(c1)C(=O)N1CCc3c([nH]c4ccccc34)C1N2C (stereo unspecified),0.29,1.25,0.94
O=C1c2ccccc2OC2c3[nH]c4ccccc4c3CCN12 (stereo unspecified),3.13,3.03,2.4
COc1ccc2[nH]c3c(c2c1)CCN1C(=O)c2cc([N+](=O)[O-])ccc2N(C)C31 (stereo unspecified),> 200,0.15,> 200
CN1c2ccccc2C(=O)N2CCc3c([nH]c4ccc(Cl)cc34)C21 (stereo unspecified),> 200,> 200,> 200
O=c1c2cc(F)ccc2nc2n1CCc1c-2[nH]c2ccccc12,15.9,20,47.2
Cc1ccc2c(c1)C(=O)N1CCc3c([nH]c4ccccc34)C1N2C (stereo unspecified),0.32,0.61,32.2
Cc1ccc2[nH]c3c(c2c1)CCN1C(=O)c2ccccc2N(C)C31 (stereo unspecified),> 200,> 200,> 200
CN1c2ccc(I)cc2C(=O)N2CCc3c([nH]c4ccccc34)C21 (stereo unspecified),2.94,> 200,> 200
CN1c2ccccc2C(=O)N2CCc3c([nH]c4ccc(I)cc34)C21 (stereo unspecified),0.26,0.78,11.4
CN1c2ccccc2C(=O)N2CCc3c([nH]c4ccc([N+](=O)[O-])cc34)C21 (stereo unspecified),> 200,> 200,> 200
CCOc1ccc2[nH]c3c(c2c1)CCN1C(=O)c2ccccc2N(C)C31 (stereo unspecified),5.93,19.2,> 200
COc1ccc2[nH]c3c(c2c1)CCN1C(=O)c2cc(Cl)ccc2N(C)C31 (stereo unspecified),2,0.004,13
COc1cc2c(cc1OC)N(C)C1c3[nH]c4ccccc4c3CCN1C2=O (stereo unspecified),8.97,> 200,> 200
CCc1c2c(nc3ccc(OC(=O)N4CCC(N5CCCCC5)CC4)cc13)-c1cc3c(c(=O)n1C2)COC(=O)[C@]3(O)CC [IRINOTECAN],12.2,7.1,5
COc1ccc2c(c1)C(=O)N1CCc3c([nH]c4ccc(O)cc34)C1N2C (stereo unspecified),0.66,0.07,1.6
C#CCOc1ccc2[nH]c3c(c2c1)CCN1C(=O)c2ccccc2N(C)C31 (stereo unspecified),4.39,14,> 200
Cc1ccc2c(c1)c1c(n2C(=O)c2ccc(Cl)cc2)C2N(CC1)C(=O)c1ccccc1N2C (stereo unspecified),1.14,11.4,> 200
CN1c2ccccc2C(=O)N2CCc3c(n(C(=O)c4ccc(Cl)cc4)c4ccc(Br)cc34)C21 (stereo unspecified),38.7,19.7,22.5
COc1ccc2[nH]c3c(c2c1)CCN1C(=O)c2cc(F)ccc2N(C)C31 (stereo unspecified),< 0.003,0.78,200
CN1c2ccccc2C(=S)N2CCc3c(n(C(=O)c4ccc(Cl)cc4)c4ccccc34)C21 (stereo unspecified),> 200,> 200,> 200
CN1c2ccccc2C(=O)N2CCc3c([nH]c4ccc(Br)cc34)C21 (stereo unspecified),37.6,> 200,> 200
COc1ccc2c(c1)c1c(n2C(=O)c2ccc(Cl)cc2)C2N(CC1)C(=O)c1ccccc1N2C (stereo unspecified),11.8,71,87.2
CN1c2ccccc2C(=O)N2CCc3c([nH]c4c([N+](=O)[O-])cc([N+](=O)[O-])cc34)C21 (stereo unspecified),0.16,> 200,> 200
CN1c2ccccc2C(=O)N2CCc3c([nH]c4ccc(F)cc34)C21 (stereo unspecified),27.4,8.56,6.85
O=C1c2cc(F)ccc2NC2c3[nH]c4ccccc4c3CCN12 (stereo unspecified),> 200,> 200,> 200

# From ChEMBL document CHEMBL2169847, “New tricks for an old natural product: discovery of highly potent evodiamine derivatives as novel antitumor agents by systemic structure-activity relationship analysis and biological evaluations” (J Med Chem, 2012)
